From PMC3064798 (Nucleic Acids Research, 2011)
Entries after “also recorded” stand apart in the source; their conditions may differ.

Legend:
[1] = Photochemical cleavage studies; type: physicochemical; conditions: for DT50 values (time at which 50% of 2-nitrobenzyl groups were photochemically cleaved): 365 nm UV, incorporated in primer-1/oligoTemplate-4; for DT50 in sodium azide compared with the FBD solution: 50 mM sodium azide vs FBD; for DT50 faster than the parent dU.I analog: azide solution
Method in brief: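 Analogs (100 nM final) were incorporated as in PEP on BODIPY-FL primer-1/oligoTemplate-4 (10 nM/80 nM). Reactions were quenched in FBD solution (20% formamide, 10 mM Na2EDTA pH 8.0, Blue Dextran) or 50 mM sodium azide. Samples were irradiated at 365 nm for various times, then iced, mixed with formamide stop solution and run on an AB 377 sequencer. DT50 is the time for 50% cleavage, from triplicates ± 1 SD.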

Taq polymerase = Taq polymerase (Thermus aquaticus, UniProt P19821); experiment: PEP; type: biochemical; conditions: for IC50 values (activity in words): Taq, Not Active = no visible +1 band in 377 gel image at 100 μM
Method in brief: (§1)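 Polymerase end-point assay for single-base incorporation. 5 nM BODIPY-FL-labelled primer-1 was hybridised to 40 nM oligoTemplate-4, with the interrogation base complementary to dU. Absence of a +1 band on the 377 gel image at 100 μM counts as not active. IC50 was averaged from triplicates ± 1 SD. Incorporation bias is the analog IC50 divided by the natural-nucleotide (HOMedUTP) IC50.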

Bst polymerase = molecular target: T1, Bst polymerase (Geobacillus stearothermophilus, UniProt P52026); experiment: PEP; type: biochemical
T1 sequence (P52026 1-876): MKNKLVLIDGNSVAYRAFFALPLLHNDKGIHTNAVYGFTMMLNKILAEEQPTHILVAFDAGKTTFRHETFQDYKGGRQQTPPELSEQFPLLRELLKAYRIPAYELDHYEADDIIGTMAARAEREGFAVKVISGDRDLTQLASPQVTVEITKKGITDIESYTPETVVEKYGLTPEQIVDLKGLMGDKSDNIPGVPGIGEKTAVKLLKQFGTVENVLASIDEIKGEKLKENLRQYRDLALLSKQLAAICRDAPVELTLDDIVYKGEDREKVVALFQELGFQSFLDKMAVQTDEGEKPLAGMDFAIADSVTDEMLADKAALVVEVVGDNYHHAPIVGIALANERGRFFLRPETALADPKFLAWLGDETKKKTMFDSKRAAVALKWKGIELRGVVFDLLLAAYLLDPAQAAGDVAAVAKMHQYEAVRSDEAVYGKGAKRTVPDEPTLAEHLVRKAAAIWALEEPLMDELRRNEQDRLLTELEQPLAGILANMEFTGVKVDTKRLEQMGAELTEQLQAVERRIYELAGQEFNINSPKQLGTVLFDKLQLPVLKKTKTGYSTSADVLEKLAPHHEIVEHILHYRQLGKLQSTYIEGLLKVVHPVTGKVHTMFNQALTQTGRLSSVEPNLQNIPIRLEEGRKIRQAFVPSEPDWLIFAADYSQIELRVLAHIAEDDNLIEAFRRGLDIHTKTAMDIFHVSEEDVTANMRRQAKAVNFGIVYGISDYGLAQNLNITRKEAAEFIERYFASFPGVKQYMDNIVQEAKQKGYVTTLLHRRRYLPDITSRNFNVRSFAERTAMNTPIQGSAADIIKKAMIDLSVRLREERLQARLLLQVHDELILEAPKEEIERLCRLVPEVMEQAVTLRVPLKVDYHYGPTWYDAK
Method in brief: as §1

Therminator polymerase = molecular target: T2, Therminator polymerase (Thermococcus sp., UniProt Q56366, A485L/D141A/E143A); experiment: PEP; type: biochemical; conditions: for Incorporation bias (analog IC50/HOMedUTP IC50): Therminator
T2 sequence (Q56366 1-775 D141A/E143A/A485L): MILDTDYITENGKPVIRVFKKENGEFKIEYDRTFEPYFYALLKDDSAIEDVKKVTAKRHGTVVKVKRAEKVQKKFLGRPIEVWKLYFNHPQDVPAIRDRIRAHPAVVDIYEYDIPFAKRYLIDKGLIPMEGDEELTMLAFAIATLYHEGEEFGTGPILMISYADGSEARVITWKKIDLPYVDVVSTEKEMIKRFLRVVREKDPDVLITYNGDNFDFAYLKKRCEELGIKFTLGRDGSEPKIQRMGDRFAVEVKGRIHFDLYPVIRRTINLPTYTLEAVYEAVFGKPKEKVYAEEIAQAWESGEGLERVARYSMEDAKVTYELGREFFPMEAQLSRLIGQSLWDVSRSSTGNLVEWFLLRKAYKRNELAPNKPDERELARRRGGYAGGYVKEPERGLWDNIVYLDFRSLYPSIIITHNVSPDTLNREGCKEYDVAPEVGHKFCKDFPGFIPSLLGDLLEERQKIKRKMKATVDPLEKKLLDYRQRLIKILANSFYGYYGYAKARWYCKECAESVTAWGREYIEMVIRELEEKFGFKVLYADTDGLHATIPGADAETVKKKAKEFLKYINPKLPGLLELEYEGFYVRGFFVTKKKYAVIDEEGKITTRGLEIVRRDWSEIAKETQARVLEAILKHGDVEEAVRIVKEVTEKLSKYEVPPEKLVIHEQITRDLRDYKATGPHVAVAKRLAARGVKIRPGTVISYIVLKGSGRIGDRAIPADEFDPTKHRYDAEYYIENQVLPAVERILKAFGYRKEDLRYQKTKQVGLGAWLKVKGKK
Method in brief: as §1

Vent(exo^−) polymerase = molecular target: T3, Vent(exo^−) polymerase (Thermococcus litoralis, UniProt P30317, D141A/DEL1082-1471/DEL495-1032/E143A); experiment: PEP; type: biochemical; conditions: for Incorporation bias (analog IC50/HOMedUTP IC50): Vent(exo^−)
T3 sequence (P30317 with tags, fused parts or gaps D141A/E143A/DEL495-1032/DEL1082-1471): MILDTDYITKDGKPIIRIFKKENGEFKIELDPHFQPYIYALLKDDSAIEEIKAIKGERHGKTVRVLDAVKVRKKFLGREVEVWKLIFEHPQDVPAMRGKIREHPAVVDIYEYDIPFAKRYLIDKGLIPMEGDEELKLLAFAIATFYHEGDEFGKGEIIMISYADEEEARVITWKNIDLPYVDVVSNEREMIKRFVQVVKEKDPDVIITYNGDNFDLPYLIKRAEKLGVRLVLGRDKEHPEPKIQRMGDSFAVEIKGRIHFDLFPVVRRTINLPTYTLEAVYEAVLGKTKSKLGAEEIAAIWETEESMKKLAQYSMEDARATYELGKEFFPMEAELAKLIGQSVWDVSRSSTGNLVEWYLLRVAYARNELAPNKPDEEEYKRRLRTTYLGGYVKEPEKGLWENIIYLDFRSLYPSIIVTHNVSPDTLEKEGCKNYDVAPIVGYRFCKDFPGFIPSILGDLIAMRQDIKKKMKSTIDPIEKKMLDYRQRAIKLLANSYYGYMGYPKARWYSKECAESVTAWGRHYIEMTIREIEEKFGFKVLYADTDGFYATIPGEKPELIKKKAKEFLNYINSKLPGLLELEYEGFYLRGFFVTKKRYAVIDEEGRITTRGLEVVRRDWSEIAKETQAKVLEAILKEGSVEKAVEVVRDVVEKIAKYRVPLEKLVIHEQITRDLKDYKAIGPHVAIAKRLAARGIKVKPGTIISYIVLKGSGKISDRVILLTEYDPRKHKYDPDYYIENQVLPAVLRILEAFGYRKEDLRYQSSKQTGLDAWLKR
Method in brief: as §1

Taq polymerase, sequence (P19821 whole entry): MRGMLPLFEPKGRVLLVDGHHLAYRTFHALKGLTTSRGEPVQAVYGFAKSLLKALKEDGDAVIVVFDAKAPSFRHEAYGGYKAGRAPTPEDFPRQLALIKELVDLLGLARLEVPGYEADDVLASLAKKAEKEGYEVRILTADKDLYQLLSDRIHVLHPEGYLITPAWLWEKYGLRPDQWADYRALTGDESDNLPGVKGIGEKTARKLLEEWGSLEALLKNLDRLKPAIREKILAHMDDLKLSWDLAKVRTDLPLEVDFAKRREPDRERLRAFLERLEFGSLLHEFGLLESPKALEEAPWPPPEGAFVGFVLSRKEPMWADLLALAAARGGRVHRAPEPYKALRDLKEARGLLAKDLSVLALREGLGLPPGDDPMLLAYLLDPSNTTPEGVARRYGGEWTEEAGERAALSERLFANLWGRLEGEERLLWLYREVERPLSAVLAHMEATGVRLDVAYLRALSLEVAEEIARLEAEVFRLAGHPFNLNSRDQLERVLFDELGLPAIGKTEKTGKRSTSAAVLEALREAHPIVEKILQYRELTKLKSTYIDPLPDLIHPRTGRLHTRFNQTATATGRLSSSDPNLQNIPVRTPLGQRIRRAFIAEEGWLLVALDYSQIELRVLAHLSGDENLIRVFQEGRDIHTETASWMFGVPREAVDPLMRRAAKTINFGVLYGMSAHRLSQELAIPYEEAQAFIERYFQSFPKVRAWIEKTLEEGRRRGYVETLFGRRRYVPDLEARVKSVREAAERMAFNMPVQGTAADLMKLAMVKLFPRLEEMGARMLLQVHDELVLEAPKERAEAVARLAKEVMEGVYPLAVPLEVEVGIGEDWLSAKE

CC(OCc1cn([C@H]2C[C@H](O)[C@@H](COP(=O)(O)OP(=O)(O)OP(=O)(O)O)O2)c(=O)[nH]c1=O)c1ccccc1[N+](=O)[O-] (mixture of isomers) [dU.II, 5-[1-(2-Nitrophenyl)ethyloxy]methyl-2'-deoxyuridine-5’-triphosphate]
DT50 values (time at which 50% of 2-nitrobenzyl groups were photochemically cleaved) ([1]; 50 mM NaN3): 2.0 ± 0.1 s
DT50 in sodium azide compared with the FBD solution [1]: approximately three-fold lower
DT50 values (time at which 50% of 2-nitrobenzyl groups were photochemically cleaved) ([1]; FBD solution): 7.4 ± 1.2 s
DT50 faster than the parent dU.I analog [1]: 33-60%
IC50 values (activity in words) (Taq polymerase): no activity at all; also recorded: Not Active^a
IC50 (Bst polymerase): 3500 ± 200 nM
Incorporation bias (analog IC50/HOMedUTP IC50) (Bst polymerase; Bst): 1600
Incorporation bias (analog IC50/HOMedUTP IC50) (Therminator polymerase): 1.0
IC50 (Vent(exo^−) polymerase): 2.2 ± 0.2 nM
Incorporation bias (analog IC50/HOMedUTP IC50) (Vent(exo^−) polymerase): 1.6

O=c1[nH]c(=O)n([C@H]2C[C@H](O)[C@@H](COP(=O)(O)OP(=O)(O)OP(=O)(O)O)O2)cc1COCc1ccccc1[N+](=O)[O-] [dU.I, 5-(2-Nitrobenzyloxy)methyl-2'-deoxyuridine-5’-triphosphate]
DT50 values (time at which 50% of 2-nitrobenzyl groups were photochemically cleaved) ([1]; 50 mM NaN3): 3.2 ± 0.1 s
DT50 in sodium azide compared with the FBD solution [1]: approximately three-fold lower
DT50 values (time at which 50% of 2-nitrobenzyl groups were photochemically cleaved) ([1]; FBD solution): 8.7 ± 0.9 s
IC50 (Taq polymerase): 50000 nM
IC50 (Bst polymerase): 98 ± 13 nM
Incorporation bias (analog IC50/HOMedUTP IC50) (Bst polymerase; Bst): 45
IC50 (Therminator polymerase): 1.8 ± 0.1 nM
Incorporation bias (analog IC50/HOMedUTP IC50) (Therminator polymerase): 1.1
IC50 (Vent(exo^−) polymerase): 2 ± 0.1 nM
Incorporation bias (analog IC50/HOMedUTP IC50) (Vent(exo^−) polymerase): 1.4

CC(C)C(OCc1cn([C@H]2C[C@H](O)[C@@H](COP(=O)(O)OP(=O)(O)OP(=O)(O)O)O2)c(=O)[nH]c1=O)c1ccccc1[N+](=O)[O-] (mixture of isomers) [dU.III, 5-[1-(2-Nitrophenyl)-2-methyl-propyloxy]methyl-2'-deoxyuridine-5’-triphosphate]
DT50 values (time at which 50% of 2-nitrobenzyl groups were photochemically cleaved) ([1]; 50 mM NaN3): 2.4 ± 0.2 s
DT50 in sodium azide compared with the FBD solution [1]: approximately three-fold lower
DT50 values (time at which 50% of 2-nitrobenzyl groups were photochemically cleaved) ([1]; FBD solution): 8.8 ± 0.8 s
DT50 faster than the parent dU.I analog [1]: 33-60%
IC50 values (activity in words) (Taq polymerase): none of the Family A polymerases showed any activity; also recorded: Not Active^a
IC50 values (activity in words) (Bst polymerase; Bst, Not Active = no visible +1 band in 377 gel image at 100 μM): none of the Family A polymerases showed any activity; also recorded: Not Active^a
Incorporation bias (analog IC50/HOMedUTP IC50) (Therminator polymerase): 1.4
IC50 (Vent(exo^−) polymerase): 5.9 ± 0.7 nM
Incorporation bias (analog IC50/HOMedUTP IC50) (Vent(exo^−) polymerase): 4.2
